Reference: paper PMC4609241 (Molecular imaging and biology : MIB : the official …, 2015)
Read-outs that look alike come from different tables or passages of the source.

Columns and labels:
Type in all cases: in vivo, mouse
[1] = system: U87 MG tumor; experiment: Autoradiography of resected tissues
Procedure, shortened: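 U87 MG tumour-bearing mice got the 18F-labelled fluorescent PARP1 tracer alone, or the tracer 30 min after Olaparib as a blocking agent. Tumour, brain and muscle were resected, and tumour slices were imaged by autoradiography beside H&E staining. Tissue/muscle ratios were calculated for tumours and brains in the non-blocked and blocked groups.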

[2] = system: U87 MG glioblastoma xenografts; experiment: Small animal PET imaging of U87 MG glioblastoma xenografts
Procedure, shortened: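 Mice carrying U87 MG xenografts in the right shoulder were given 100–200 μl tracer (80–160 mCi/μmol), e.g. 200 μCi in 100 μl 15 % PEG300/85 % 0.9 % saline. PET/CT gave coronal and axial reconstructions, and tumour uptake and SUV were derived. Blocked mice were pre-injected with a 50-fold excess of Olaparib (3.7 μmol in 100 μl of the same vehicle).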

[3] = Ex vivo blood half-life; settings: tail vein injection, 27 μCi, 100 μl
Procedure, shortened: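 For blood clearance, the tracer was given by tail vein. Blood was collected at 5, 15, 30, 60 and 120 min, weighed and γ-counted, and expressed as %IA/g (n = 4). A weighted t1/2 was derived.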

[4] = system: U87 MG glioblastoma xenografts; experiment: Biodistribution study in tumor xenograft mice
Procedure, shortened: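 Tumour xenograft mice were injected with the tracer, with or without Olaparib pre-injection. Mice were euthanized at 90 min p.i. and organ radioactivity was counted, expressed as %ID/g (n = 4, mean ± SD). Tumour-to-non-target tissue ratios, including tumour/brain and tumour/muscle, were calculated.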

[5] = system: U87 MG tumor; settings: for Tumor to brain ratio: ex vivo
[6] = blocked, pre-injection of Olaparib

**Q.** Which “Lowering of tumor to muscle ratio by blocking” value ([1]; Olaparib blocking) does the source give for `CC1=CC(C)=[N+]2C1=Cc1ccc(CCC(=O)N3CCN(C(=O)c4cc(Cc5n[nH]c(=O)c6ccccc56)ccc4F)CC3)n1[B-]2(F)[18F]` (stereo not drawn) [[^18F]PARPi-FL] here?
**A.** approximately 66%

**Q.** What about the “Overall reduction of tumor uptake in blocked mice (autoradiography)” value ([1]; Olaparib injected 30 min before tracer) of the same compound?
**A.** 80±12%

**Q.** What about the “Brain to muscle ratio (autoradiography)” value ([1]; Olaparib-blocked mice) of the same compound?
**A.** 1.02±0.22

**Q.** What about the “Tumor to muscle ratio (autoradiography)” value ([1]; Olaparib-blocked mice) of the same compound?
**A.** 2.6±1.6

**Q.** What about the “Brain to muscle ratio (autoradiography)” value ([1]; non-blocked mice) of the same compound?
**A.** 0.87± 0.48

**Q.** And the “Tumor to muscle ratio (autoradiography)” value ([1]; non-blocked mice)?
**A.** 7.5±0.9

**Q.** What about the “Organ uptake / excretion seen by PET” value ([2]; PET imaging) of the same compound?
**A.** high uptake in the liver and in the intestinal tract

**Q.** What about the “Standardized uptake value (SUV) in U87 MG tumors” value ([2]; non-blocked) of the same compound?
**A.** 1.10±0.53

**Q.** What about the “Uptake in U87 MG tumors” value ([2]; non-blocked) of the same compound?
**A.** 0.78±0.1

**Q.** And the “Standardized uptake value (SUV) in U87 MG tumors” value ([2]; pre-injection of an excess of Olaparib (50-fold))?
**A.** 0.10±0.06

**Q.** What about the “Blood half-life, weighted t1/2” value [3] of the same compound?
**A.** 15.6 min

**Q.** What about the “Tumor to muscle ratio” value ([4]; 90 min post injection) of the same compound?
**A.** 4±0.6

**Q.** And the “Metabolic stability in vivo (defluorination)” value ([4]; U87 MG xenograft-bearing mice, bone uptake)?
**A.** quick metabolic defluorination

**Q.** What about the “Tumor to brain tissue ratio” value ([4]; biodistribution) of the same compound?
**A.** 12±2.1

**Q.** What about the “Reduction of uptake in blocked U87 MG tumors” value ([4]; blocked U87 MG tumors) of the same compound?
**A.** 84%

**Q.** What about the Kidneys uptake [4, 6] of the same compound?
**A.** 0.4±0.1 %ID/g

**Q.** What about the Liver uptake [4, 6] of the same compound?
**A.** 2.02± 0.2 %ID/g

**Q.** And the Kidneys uptake ([4]; non-blocked)?
**A.** 0.7±0.1 %ID/g

**Q.** And the Liver uptake ([4]; non-blocked)?
**A.** 3.8±0.4 %ID/g

**Q.** And the Tumor uptake ([4]; positive control group (non-blocked), 90 min p.i.)?
**A.** 0.78±0.1 %ID/g

**Q.** What about the “Reduction of tumor uptake in Olaparib-blocked organs” value ([5]; autoradiography) of the same compound?
**A.** 66±9%

**Q.** What about the “Tumor to brain ratio” value ([5]; autoradiography) of the same compound?
**A.** ninefold

**Q.** And the “Reduction of tumor uptake in Olaparib-blocked organs” value ([5]; surface fluorescence imaging)?
**A.** 74±12%

**Q.** What about the “Tumor to brain ratio” value ([5]; surface fluorescence imaging) of the same compound?
**A.** sevenfold
